# Sampled rows, rich in hits. Any-hit rate of the full collection: about 4.1%.
# MPTP block = inhibitors of mitochondrial permeability transition pore; hit rate 1.4% among 360,000; AID 602449; inhibition, % at 10 µM; isolated mouse mitochondria, Ca2+ swelling absorbance, 30 min;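 active means inhibition of 50% or more, scaled per plate between neutral and stimulator controls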
# SMARCA2 act = activators of SMARCA2 function. MG213 cells, MMTV-luciferase reporter, dexamethasone, overnight. activation, % at 9.1 µM. hit rate 1% among 370,000. AID 652017; in the data active means activation above about 7.8%
# ATG4B inhibitor = inhibitors of human ATG4B cysteine protease | Q9Y4P1 | ATG4B cleavage of LC3-PLA2, NBD-HPC fluorescence, 1 h | inhibition, % at 8.33 µM | hit rate 0.51% among 340,000; in the data active means inhibition above about 40%
# MC4R antag cAMP = antagonists of human melanocortin 4 receptor (MC4R); inhibition, % at 6.5 µM; P32245; MC4R-expressing cells, MTII-stimulated cAMP, LANCE TR-FRET; hit rate 0.48% among 360,000;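 active means inhibition above its plate's cutoff, the mean of tested wells on that plate plus 3 SD, cut at about 29% in these data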
# Target sequence (P32245 whole entry, looked up): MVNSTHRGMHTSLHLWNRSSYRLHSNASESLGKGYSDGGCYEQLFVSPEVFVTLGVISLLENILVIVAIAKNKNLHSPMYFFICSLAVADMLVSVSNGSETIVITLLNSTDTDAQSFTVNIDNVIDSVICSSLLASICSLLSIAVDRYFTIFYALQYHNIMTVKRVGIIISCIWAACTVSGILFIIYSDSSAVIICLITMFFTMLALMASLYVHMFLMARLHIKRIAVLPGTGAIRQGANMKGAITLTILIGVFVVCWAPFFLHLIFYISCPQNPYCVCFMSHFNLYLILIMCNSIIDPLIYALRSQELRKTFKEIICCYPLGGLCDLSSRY
#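 material = U2OS cells stably expressing human melanocortin 4 receptor (MC4R) | also added = Melanotan II challenge | dosing = single nominal compound dose of 6.5 µM | detection = TR-FRET with Eu-cAMP and labeled anti-cAMP, 671 nm | replication = singlicate | timing = compound 30 min, challenge 1 h, detection 1 h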
# MC4R ag barr = agonists of human melanocortin 4 receptor (MC4R) beta-arrestin; P32245; U2OS MC4R beta-arrestin complementation, luminescence; percent of melanotan II response, DMSO zero; activation, % at 8.9 µM; hit rate 0.98% among 360,000; AID 540308;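 active means activation above a per-plate cutoff, the mean activation of sample wells on that plate plus 3 SD, cut at about 8% in these data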
# ATG4B confirm = confirmation of human ATG4B inhibitors; shares compounds with ATG4B inhibitor; ATG4B protease fluorescent substrate cleavage assay; inhibition, % at 8.33 µM; hit rate 92% among 320; in the data active means inhibition above about 39%
# PLA2 ctr = inhibits human PLA2, flagging false ATG4B inhibitors | hit rate 66% among 1,600 | inhibition, % at 8.33 µM | purified PLA2, NBD-C6-HPC fluorescence, 45 min | shares compounds with ATG4B inhibitor; in the data active means inhibition above about 50%
# Target sequence (P04054 whole entry, looked up): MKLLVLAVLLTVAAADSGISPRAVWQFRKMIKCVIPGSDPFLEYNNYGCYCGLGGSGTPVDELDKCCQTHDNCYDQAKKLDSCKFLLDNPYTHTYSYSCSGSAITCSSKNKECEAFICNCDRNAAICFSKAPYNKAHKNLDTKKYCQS
# Hits are given with their value; - = inactive; . = no result shown.
SMILES,MPTP block,SMARCA2 act,ATG4B inhibitor,MC4R antag cAMP,MC4R ag barr,PLA2 ctr,others
OC1CCN(c2cc(-c3ccccc3)nc3cc(-c4ccc(F)cc4)nn23)CC1,-,-,-,-,-,.,
O=C(O)c1cc(-c2ccco2)nn1-c1ccc(Cl)cc1,-,-,43.4,-,-,-,
Fc1ccc(CNC(=S)NCc2ccc(F)cc2)cc1,-,-,41.5,-,-,-,ATG4B confirm=69.1
CCOC(=O)N/N=C/c1cn(CCCOc2ccc(C)cc2)c2ccccc12,-,-,41,-,-,-,
COC(=O)c1cccc(NC(=S)Nc2cccc(Cl)c2C)c1,-,-,57.8,-,-,56.1,
COCCCNC(=O)C[C@H]1C[C@@]2(C(=O)OC)C(=C[C@H](C3CCCC3)O[C@@H]2C)N(Cc2ccco2)C1=O,.,-,.,.,.,.,
O=C(O)C(Cc1ccccc1)N1C(=O)/C(=C/C=C/c2ccco2)SC1=S (stereo not given),-,-,69,-,-,59,
COC(=O)C1=C(C)N(Cc2cccc(C(F)(F)F)c2)C(=NCc2ccc(OC)cc2)NC1c1ccc(F)cc1 (stereo not given),.,-,.,.,.,.,
Cc1cccc(C)c1N1CCN(C(=O)Nc2ccc3c(c2)OCCO3)CC1,-,-,44,-,-,63,
CCOc1cccc(/C=N\NC(=O)c2cnccn2)c1O,.,-,.,.,.,.,
O=c1c2ccccc2nc(SCc2cn3ccsc3n2)n1-c1ccc(F)cc1,-,-,74.5,-,-,71.4,
O=c1c2ccccc2nnn1Cc1ccco1,.,-,.,.,.,.,
S=C(NCc1ccccc1)Nc1cccc2cnccc12,-,-,-,-,-,.,
S=c1[nH]nc(-c2cc(-c3ccccc3)n[nH]2)n1N=Cc1c[nH]c2ccccc12,.,-,.,.,.,.,
Oc1c(Cl)cc(Cl)c2cccnc12,-,-,-,-,-,.,
O=C(Cc1ccc(Cl)cc1)Nc1ccc(N2CCCC2)cc1,-,-,-,-,-,.,
Nc1cc(S(=O)(=O)Nc2ccccc2Cl)ccc1N1CCCC1,-,-,-,-,-,.,
COc1cc(C2Nc3cc(Cl)c(S(N)(=O)=O)cc3S(=O)(=O)N2)ccc1OCc1ccccc1 (stereo not given),-,-,84,-,-,85,
Cc1ccc(S(=O)(=O)NCc2cn3c(C)csc3n2)cc1,-,-,-,-,-,.,
N#Cc1sc(NCc2cccc(Cl)c2)nc1Cl,-,-,-,-,-,.,
O=C(c1cc(COc2c(F)cccc2F)on1)N1CCC(c2ccccc2Cl)C1 (stereo not given),-,-,40,-,-,55,
COc1ccccc1OCC(=O)NNC(=O)Nc1ccc(Cl)cc1,-,-,-,-,-,.,
COC(=O)c1cc2c(c3c4cc(C)ccc4n(S(=O)(=O)c4ccc(C)cc4)c13)C(=O)N(Cc1ccc(C(F)(F)F)cc1)C2,.,-,.,.,.,.,
CC1(C)Cc2c(sc(NC(=O)c3ccco3)c2C(=O)O)CO1,-,-,-,-,-,.,
C/C(=N/NC(=O)c1ccc(Cl)cc1Cl)c1cccnc1,-,.,-,-,-,.,
SMILES,MPTP block,SMARCA2 act,ATG4B inhibitor,MC4R antag cAMP,MC4R ag barr,PLA2 ctr,others
OCCNc1nc(SCc2ccccc2)nc2sc3c(c12)CCC3,-,-,69,-,-,90,
CCN(CC(=O)N1CCc2ccccc2C1)S(=O)(=O)c1ccc2ccccc2c1,-,-,46,-,-,-,ATG4B confirm=66
CCOc1ccc(C(C)=O)cc1CN1C(=O)NC2(CCCCCC2)C1=O,-,-,-,-,-,.,
OCCCN1CCC2(CCC(c3ccccc3)CC2)C1 (stereo not given),.,-,.,.,.,.,
COC(=O)c1cccc(NC(=S)Nc2ccccc2Cl)c1,-,-,-,-,-,.,
CCN(Cc1ccccc1)C(=O)c1cccc(OC2CCN(C(=O)C3CC3)CC2)c1,-,-,43,-,-,-,
CCN(Cc1ccc2c(c1)OCCO2)C(=O)CSc1nc(C)nc2sc(C)c(C)c12,-,-,47,-,-,68,
O=C(c1ccc(OC2CCN(C/C=C/c3ccc(F)cc3)CC2)cc1)N1CCCC1,-,-,42.0,-,-,-,ATG4B confirm=64.3
CC1CCN(CC(=O)Nc2ccccc2-c2ccccc2)CC1,-,-,45,-,-,69,
O=C(NCc1ccccc1)c1ccc2nc(-c3ccco3)c(-c3ccco3)nc2c1,-,-,44.1,-,-,-,
O=C(c1ccc2c(=O)n(Cc3ccc4c(c3)OCO4)c(=S)[nH]c2c1)N1CCCCC1,-,-,55,-,-,-,
CC(=O)O[C@H]1C=C[C@@H](C#Cc2ccc(C(C)(C)C)cc2)O[C@@H]1COC(=O)Nc1ccccc1,.,-,.,.,.,.,
C=CCOC(=O)c1cc(-c2ccc(/C=C3\C(=O)NC(=O)C(C#N)=C3C)o2)ccc1Cl,-,-,70,-,-,-,
CCc1oc2ccccc2c1C(=O)c1cc(Br)c(O)c(Br)c1,-,-,96,-,-,96,
CN1CCN(C(c2ccc(F)cc2)c2ccc3cccnc3c2O)CC1 (stereo not given),-,.,-,-,-,.,
Cc1ccc(-n2cccc2/C=C2/C(=N)N3C(=NC2=O)SN=C3S(C)(=O)=O)cc1Cl,-,-,65,-,-,52,
NC(=O)c1c(N)[nH]c(C(=O)c2ccccc2)c1-c1ccccc1,.,-,.,.,.,.,
COC(=O)CSC1=C(C#N)C(c2ccc3c(c2)OCO3)C2=C(CCCC2=O)N1 (stereo not given),-,.,-,-,-,.,
O=C(/C=C/c1ccc(OCCCF)cc1)NCc1cccc(Cl)c1,-,-,45,-,-,-,
COc1ccc(N=C2S/C(=C\c3ccc(OC(C)C(=O)O)c(OC)c3)C(=O)N2CCc2c[nH]c3ccccc23)cc1 (stereo not given),-,-,58,-,-,65,
CN(c1ccccc1)c1ccc(/C=C(\CCC(=O)O)c2nc3ccccc3s2)cc1[N+](=O)[O-],-,-,46.2,-,-,-,ATG4B confirm=69.9
COc1ccccc1N1CCN(C(=O)C(=O)N/N=C/c2cccc(O)c2)CC1,-,-,-,-,-,.,
Cc1cccc(C)c1OCc1cc(C(=O)NCc2ccc(Cl)s2)no1,-,-,61,-,-,67,
Cn1ccc(NC(=O)c2ccc(Cl)cc2)n1,-,-,-,-,-,.,
CCC(NC(=O)Cn1c(-c2ccccc2)cc(C(C)=O)c1C)c1ccccc1 (stereo not given),.,-,.,.,.,.,
c1ccc(Cn2nnc3c(NCC4CCCO4)nc(C4CC4)nc32)cc1 (stereo not given),-,-,-,-,-,.,
CCNc1ccc(C(=O)OCC(=O)N(Cc2ccccc2)C(C)(C)C)cc1[N+](=O)[O-],-,-,43,-,-,-,
CCOc1ccc(NC(=S)NCCCc2ccccc2)cc1,-,-,-,-,-,.,

# Compound activity from PubChem.
